In ChEMBL document CHEMBL1124238, “Methotrexate analogues. 32. Chain extension, alpha-carboxyl deletion, and gamma-carboxyl replacement by sulfonate and phosphonate: effect on enzyme binding and cell-growth inhibition” (J Med Chem, 1988) one finds inhibition, IC50 and Ki data, which are given here for 14 molecules.

A value given as a limit tells only on which side of the number the result lay.

Assay [1] relates to Folylpolyglutamate synthase (Mus musculus). The assay is described as follows: Inhibition of Folyl-polyglutamate synthase from mouse liver. More on the design: concentration or dose not given beside the values. Conditions: concentration not given here.
Assay [2] relates to L1210. Kind of assay: Inhibition of cell growth against cultured L1210 leukemia cells in mouse. In kind it is functional, cell-based.
In assay [3] the target is T1, Dihydrofolate reductase (Mus musculus, UniProt P00375).
T1 sequence (P00375 whole entry): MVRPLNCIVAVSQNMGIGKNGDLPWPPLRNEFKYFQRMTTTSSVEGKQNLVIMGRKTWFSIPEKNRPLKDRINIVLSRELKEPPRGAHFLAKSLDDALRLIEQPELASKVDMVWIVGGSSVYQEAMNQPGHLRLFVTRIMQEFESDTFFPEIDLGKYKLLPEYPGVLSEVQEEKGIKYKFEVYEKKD
The assay is described as follows: Inhibition of dihydrofolate reductase (DHFR) in mouse L1210 leukemia cells. In kind it is cell-based.

Assay [4] has as its system L1210 ( R81). Kind of assay: (§1) Inhibition of cell growth against highly MTX- and AMT-resistant mutant L1210/R81. In kind it is functional, cell-based. Conditions: Mus musculus.
Assay [5] is filed under the species Mus musculus. Kind of assay: (§2) Inhibition of Folyl-polyglutamate synthase from mouse liver. Conditions: concentration not given here. The method in brief:
(§3)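 Partially purified mouse liver enzyme, run at 37 °C for 1 h in Tris buffer pH 8.6 with 20 mM α-thioglycerol. The mixture held 1 mM [3H]-L-glutamic acid, 500 μM folic acid and 500 μM inhibitor. Activity is expressed as percent of untreated control. Ki,s comes from a slope replot of double-reciprocal 1/V versus 1/S plots, and was not determined where inhibition was below 30%.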

The nature of assay [6]: as §2. The method in brief:
as §3

In assay [7] the test system is L1210. Described as §1. In kind it is functional, cell-based. The conditions noted are these: Mus musculus.

Regarding `CN(Cc1cnc2nc(N)nc(N)c2n1)c1ccc(C(=O)NCCCCS(=O)(=O)O)cc1`, the inhibition in assay [1] stood at 26%.
`CN(Cc1cnc2nc(N)nc(N)c2n1)c1ccc(C(=O)NCCCS(=O)(=O)O)cc1`: the inhibition in assay [1] turned out to be 18%.
`Nc1nc(N)c2nc(CNc3ccc(C(=O)NC(CCCP(=O)(O)O)C(=O)O)cc3)cnc2n1` (stereo not given): the half-maximal inhibitory concentration (IC50) is 120 nM in assay [2], 83 nM in assay [3] and greater than 460000 nM in assay [4]. This molecule also showed an inhibition in assay [5] of 52%. This molecule showed a Ki in assay [6] of 124000 nM.
For `Nc1nc(N)c2nc(CNc3ccc(C(=O)NC(CP(=O)(O)O)C(=O)O)cc3)cnc2n1` (stereo not given), the IC50 was 250 nM in assay [2], 550 nM in assay [3] and 390000 nM in assay [7]. Moreover, in assay [5], the inhibition was 22%. Besides, the Ki in assay [6] stood at 900000 nM.
As for `Nc1nc(N)c2nc(CNc3ccc(C(=O)NC(CCCCP(=O)(O)O)C(=O)O)cc3)cnc2n1` (stereo not given), the results for the half-maximal inhibitory concentration (IC50) in assay [2], in assay [3] and in assay [4] were 130 nM, 67 nM and greater than 280000 nM, respectively. In assay [5], the inhibition amounted to 44%. Further, affinity in assay [6] was put at a Ki of 155000 nM.
`CCOP(=O)(O)CCCNC(=O)c1ccc(N(C)Cc2cnc3nc(N)nc(N)c3n2)cc1` came in with an inhibition in assay [1] of 9%.
The molecule `Nc1nc(N)c2nc(CNc3ccc(C(=O)NC(CCS(=O)(=O)O)C(=O)O)cc3)cnc2n1` (stereo not given) returned an inhibition in assay [1] of 77%.
The molecule `CN(Cc1cnc2nc(N)nc(N)c2n1)c1ccc(C(=O)NCS(=O)(=O)O)cc1` returned an inhibition in assay [1] of 19%.
Turning to `Nc1nc(N)c2nc(CNc3ccc(C(=O)NC(CCP(=O)(O)O)C(=O)O)cc3)cnc2n1` (stereo not given), the 50% inhibitory concentration (IC50) in assay [2] came out at 67 nM; in assay [3], 63 nM; in assay [4] it was 240000 nM. Further, in assay [5], the inhibition was determined as 100%. Also, the affinity in assay [6], expressed as Ki, was 8400 nM.
Molecule `CN(Cc1cnc2nc(N)nc(N)c2n1)c1ccc(C(=O)NCCS(=O)(=O)O)cc1` yielded an inhibition in assay [1] of 22%.
In turn, `CN(Cc1cnc2nc(N)nc(N)c2n1)c1ccc(C(=O)NC(CCP(=O)(O)O)C(=O)O)cc1` (stereo not given) yielded an inhibition in assay [1] of 53%.
On to `CN(Cc1cnc2nc(N)nc(N)c2n1)c1ccc(C(=O)NCCCP(=O)(O)O)cc1`, for which the inhibition in assay [1] was 16%.
`CN(Cc1cnc2nc(N)nc(N)c2n1)c1ccc(C(=O)NC(CCS(=O)(=O)O)C(=O)O)cc1` (stereo not given) displayed an inhibition in assay [1] of 59%.
As for `CN(Cc1cnc2nc(N)nc(N)c2n1)c1ccc(C(=O)NCCP(=O)(O)O)cc1`, in assay [1], the inhibition was 22%.

One may read the inhibition as the change of the read-out against control, counted positive when it falls. As usually defined, the IC50 is the point on the concentration scale where inhibition reaches its midpoint. By Ki is commonly meant a dissociation constant, usually derived from enzyme kinetics or from competition with a known ligand.
